Assay results: the RNAGym collection of RNA variant scans (doi:10.1126/science.aae0568)
Variants at the floor of the assay were thinned out.

B1: tRNA (parent)
chain: GUUCCGUUGGCGUAAUGGUAACGCGUCUCCCUCCUAAGGAGAAGACUGCGGGUUCGAGUCCCGUACGGAACG

Variants of: B1
Assay: yeast fitness relative to wild type (ratio to wild type); higher = fitter; tRNA-Arg(CCU), competitive growth, 37 C, YPD
Method in brief: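 For this measurement, the tRNA-Arg(CCU) gene was varied by chemical synthesis at a 3% per-site mutation rate across 69 sites, and each variant was placed at the native genomic locus in Saccharomyces cerevisiae. The pooled strains went through a 24-hour competition in YPD at 37°C in six parallel replicates, with amplicons from start and end populations read by 100-nucleotide paired-end sequencing. Darwinian fitness relative to wild type followed from the change in each genotype's frequency. Genotypes needed ≥ 100 starting reads, and estimates < 0.5 were set to 0.5.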

Variant	yeast fitness
GUUCCGUUGGCGUAAUGGUAACGCGUCACCCUCCUAAGGAAAAGACUGCGGGUUCGAGUCCCGUACAGAACG	≤ 0.5
GUUCCGUUGGCGUAAUGGUAACGCGUCCCCCUCCUACGGUGAAGACUGCGGGUUUGAGUCCCGUACGGAACG	0.525
GUUCCGUUGGCGUAAUGGUAACGCGUCACCCUCCUAAGGAGAAGACUGCGGGUUCGAGUCCCGUACCGAACG	0.774
GUUCCGUUGGCGUAAUGGUAACGCGUCACCCUCCUAAGGAGAAGACUGCGCGUUCGCGUCCCGUACGGAACG	0.53
GUUCCGUUGGCGUAAUGGUAACGCGUCAGCUUCCUAAGGAGAAGACUGCGGGUUCGAGUCCCGUACGAAACG	0.547
GUUCCGUUGGCGUAAUGGUAACGCGUCAGCCUCCUAAGGAGAAGACUGCGGGUUCGAGUCCCGUACGCAACG	≤ 0.5
GUUCCGUUGGCGUAAUGGUAACGCGUCACCCUGCUUAGGGGAAGACUGCGGGUCCGAGUCCCGUUCGGAACG	≤ 0.5
GUUCCGUUGGCGUAAUGGUAACGCGUCACCCUCCUAAGAAGAAGACUGCGGGUUCGAGUCCCGGACGGAACG	≤ 0.5
GUUCCGUUGGCGUAAUGGUAACGCGUCCCCCUCCUCAGGAGAAGACUGCGGGUUCGAGUCCCGUACCGAACG	0.539
GUUCCGUUGGCGUAAUGGUAACGCGUCACCCUCUUAAGGUGAAGUCUGCGGGUUCGAGUCCCGUAUGGAACG	≤ 0.5
GUUCCGUUGGCGUAAUGGUAACGCGUCCCCCUCCUACGGAGAAGACCGCGGGUUCGAGUCCCGUACGGAACG	0.697
GUUCCGUUGGCGUAAUGGUAACGCGUCACCCUCCUAAGGAGAAGACUGCGGGUUCCAGUCCCGUACGGAACG	≤ 0.5
GUUCCGUUGGCGUAAUGGUAACGCGUCACCCUCCUAAGGAGAAGACUGCGGGUUCGAGUGCCGUAGGGGACG	≤ 0.5
GUUCCGUUGGCGUAAUGGUAACGCGUCCCCCUCCUAUGGAGAAGACUGCGGGUUCGCGUCCCGUACGGUCCG	≤ 0.5
GUUCCGUUGGCGUAAUGGUAACGCGUCACUCUCCUAAGGAGAAGACUGCGGGUUCGAGUCCCGUACGGCACG	0.57
GUUCCGUUGGCGUAAUGGUAACGCGUCCCCCUCCUAAGGGGAAGACUGCGGGUUCGAGUCCCGUACGGAUCG	0.603
GUUCCGUUGGCGUAAUGGUAACGCGUCAUCCUCCUAAGGAGAAGCCUGCGGGUUCGAGUCCCGUACGGCACG	0.541
GUUCCGUUGGCGUAAUGGUAACGCGUCCCCCUCCUAAGGCGAAGACUGCGGGUUCGAGUCCCGUACGGAACG	0.902
GUUCCGUUGGCGUAAUGGUAACGCGUCCCCCUCCUAAGGUGAAGACUGCGGGUUCGAGUCCCGUACGGAACG	1.01
GUUCCGUUGGCGUAAUGGUAACGCGUCACCCUCCUAAGGAGAAGACUGCGGGUUCGAGUCCCGUACGAAACG	0.581
GUUCCGUUGGCGUAAUGGUAACGCGUCAGCCUUGUAAGGAGAAGACUGCGGGUUCGAGUCCAGUACGGGACG	≤ 0.5
GUUCCGUUGGCGUAAUGGUAACGCGUCACCCUCCUAAGGAGAAGACUGCGGCUUCGAGUCCCGUACGGAACG	≤ 0.5
GUUCCGUUGGCGUAAUGGUAACGCGUCACCCUCGUAAGGAGAAGACUGCGGGUUCGAGUCCCGUACGGAACG	0.707
GUUCCGUUGGCGUAAUGGUAACGCGUCACCCUCCUAAGGAGAAAACUGCGGGUUCGAGUCCCGUACGAAACG	0.544
GUUCCGUUGGCGUAAUGGUAACGCGUCACCCUCCUAAGGAGAAGACUGCGGGUUCGAGUCCCGUAUGGAACG	0.796

Variant	yeast fitness
GUUCCGUUGGCGUAAUGGUAACGCGUCACCAUCCUAAGGAGCAGUCUGCGAGUUCGAGUCCCGUUCGGAACG	≤ 0.5
GUUCCGUUGGCGUAAUGGUAACGCGUCACCCUCCUAAGGAGAAGACUCCGGGUUCGAGUCCCGUACGGACCG	≤ 0.5
GUUCCGUUGGCGUAAUGGUAACGCGUCACCAUCCUAAGGAGCAGUCUGCGAGUUCGAGUCCCGAACGGAACG	0.512
GUUCCGUUGGCGUAAUGGUAACGCGUCCCCCUCCUAAGGGGAAGACUGCGGCUUCGAGUCCCGUACGGAACG	≤ 0.5
GUUCCGUUGGCGUAAUGGUAACGCGUCACCCUACUAAGGAGAAGACUGCGGAUUCGAGUCCCGUACGGAACG	≤ 0.5
GUUCCGUUGGCGUAAUGGUAACGCGUCACCCUCCUAAGGAGAAGACUGCGGGUUCCAGUCCCGUACUGAACG	0.525
GUUCCGUUGGCGUAAUGGUAACGCGUCACCGUCCUAAGGAGAAGACUGCGGGUUCGGGUCCUGUACGGAACG	≤ 0.5
GUUCCGUUGGCGUAAUGGUAACGCGUCACCCUGCUAAGGAGACGACUGCGGGUUCGCGUCCCGUACAGUACG	≤ 0.5
GUUCCGUUGGCGUAAUGGUAACGCGUCACCCUCCUAAGGAGAAGACUGGGGGUUCGGGUCCCGUACGGAACG	≤ 0.5
GUUCCGUUGGCGUAAUGGUAACGCGUCAGCCUUGUAAGGAGUAGACUGCGGGUUCGAGUCCCGUACGGAACG	0.536
GUUCCGUUGGCGUAAUGGUAACGCGUCACCCUCCUAAGGAGAAGACUGCGGGUUCGAGUCCCGGACGGAACG	0.709
GUUCCGUUGGCGUAAUGGUAACGCGUCACCCCCCUAAGGAGAAGACUGGGGAUUCGAGUCCCGUACGGAACG	≤ 0.5
GUUCCGUUGGCGUAAUGGUAACGCGUCACCCUCCGAAGGAGAAGACUGCGGGUUCGAGUCCAGUACGGAACG	≤ 0.5
GUUCCGUUGGCGUAAUGGUAACGCGUCACCCUUCUAAGGAGAAGACUGCGGGUUGGAGUCCCGUACGGAACG	≤ 0.5
GUUCCGUUGGCGUAAUGGUAACGCGUCACUCUCCUAAGGAGAAGACUGCGGGUUAGAGUCCCGUACGGAACG	≤ 0.5
GUUCCGUUGGCGUAAUGGUAACGCGUCAGCCUCCUCAGGAGAAGACUGCGGGUUCGAGUCCCGUACGGAACG	0.516
GUUCCGUUGGCGUAAUGGUAACGCGUCACCGUCCUAAGGAGAAGACUGCGGGUUAGAGUCCCGUACGCAACG	≤ 0.5
GUUCCGUUGGCGUAAUGGUAACGCGUCACCCUCUUAAGGAGAAGACUGCGGAUUCGAGCCCCGUAUGGAACG	≤ 0.5
GUUCCGUUGGCGUAAUGGUAACGCGUCACCCUCCUAAGGAAAAGACUGCGGGUUCAAGUCCUGUACGGAACG	≤ 0.5
GUUCCGUUGGCGUAAUGGUAACGCGUCAGCCUCCUAAGGAGAAGACUGCGGGUUCGAGUCCCGUACGGAACG	0.558
GUUCCGUUGGCGUAAUGGUAACGCGUCACCCUCCUAAGGAGAAGACUGCGAGUUCGUGUCCCGUACGGAACG	0.598
GUUCCGUUGGCGUAAUGGUAACGCGUCACCAUCCUAAGGAGAAGACUGCGGGUUCGAGUCCCGUACGGAACG	0.687
GUUCCGUUGGCGUAAUGGUAACGCGUCCCCCUCCUAAGGGGAAGCCUGCGGGUUCGAGUCCCGUACGGAUCG	0.911
GUUCCGUUGGCGUAAUGGUAACGCGUCCCCCUCCUCAGGAGAAGACUGCGGGUUCGAGUCCCGUACGGAACG	0.579
GUUCCGUUGGCGUAAUGGUAACGCGUCACCCUCCUAAGGAGAAGACUGCGGGUUCGAGUCCCCUACGGAACG	0.624

Variant	yeast fitness
GUUCCGUUGGCGUAAUGGUAACGCGUCACCCUCCUAAGGAGAAGACUGCGGGUACGAGUCCCGUACGGAACG	0.594
GUUCCGUUGGCGUAAUGGUAACGCGUCACCCUCCCACGGAGAAGACUGCGGGUUCGAGUCCCGAACAGAACG	≤ 0.5
GUUCCGUUGGCGUAAUGGUAACGCGUCACCCUCCUAAGGAGAAGACUGCGGGUUGGAGUCCCGUACGGAACG	0.537
GUUCCGUUGGCGUAAUGGUAACGCGUCACCCUCCUAAGGAGAAGACUGCGGGUUAGAGUCCCGUACGGAACG	0.52
GUUCCGUUGGCGUAAUGGUAACGCGUCACCCUCCUAAGGAGAAGACUGCGGGUUUGAGUCCCGUACGGAACG	0.739
GUUCCGUUGGCGUAAUGGUAACGCGUCCCCCUCCUAAGGAGCAGACUGCGGGUUCGAGUCCCGUACGGAACG	0.858
GUUCCGUUGGCGUAAUGGUAACGCGUCAGCCUCCUAAGGAGAAGACUGCGAGUUCAAGUCCCGUAGGGAACG	≤ 0.5
GUUCCGUUGGCGUAAUGGUAACGCGUCACCCUCCUAAGGAGAAGAAUGCGGGUUCGAGUCCCGUACGGAACG	0.846
GUUCCGUUGGCGUAAUGGUAACGCGUCACCCUCCUAAGGAGAAGAGUGCGGGUUCGAGUCCCGUACGGAACG	0.76
GUUCCGUUGGCGUAAUGGUAACGCGUCCCCCUCCUACGGAGAAGACUGCGGGUUCAAGCCCCGUACGGAACG	≤ 0.5
GUUCCGUUGGCGUAAUGGUAACGCGUCACCCUCCUAAGGAGAAGAUUGCGGGUUCGAGUCCCGUACGGAGCG	0.634
GUUCCGUUGGCGUAAUGGUAACGCGUCACCAUCCUCAGGAGAAGGCUCCGGGUUCGAGUCCCGUACGGAACG	0.619
GUUCCGUUGGCGUAAUGGUAACGCGUCACCAUCCUAAGGAGAAGACUGCGCGUUCGAGUCCCGUACGGAACG	≤ 0.5
GUUCCGUUGGCGUAAUGGUAACGCGUCAGCCUUGUAAGGAGUAGACUGCGGGUUCGAAUCCCGUACGGAACG	≤ 0.5
GUUCCGUUGGCGUAAUGGUAACGCGUCACCUUCCUAAGGAGAAGACUGCGGGUUCGAGUCCCGUAAGGAACG	≤ 0.5
GUUCCGUUGGCGUAAUGGUAACGCGUCAGCCUCCUAAGGAGAAGACUGCGAGUUCAAGUCCCGUACCGAACG	0.585
GUUCCGUUGGCGUAAUGGUAACGCGUCAGCCUACUAAGGAGUAGACUGCGGGUUCGAGUCCCGUACGGAUCG	0.531
GUUCCGUUGGCGUAAUGGUAACGCGUCACCCUCCUAAGGAGAAGACUGCGGGUUGGAGUCCGGUACGGAACG	≤ 0.5
GUUCCGUUGGCGUAAUGGUAACGCGUCACCCUCUUAAGGAGAAGACUGCGGGUUCGGGUCCCGUAUGGAACG	≤ 0.5
GUUCCGUUGGCGUAAUGGUAACGCGUCACCCUCCUAAGGAGAAGACUGCGGGUUGGAGUCCCGUACGGAGCG	≤ 0.5
GUUCCGUUGGCGUAAUGGUAACGCGUCACCAUCCUAAGGAGCAGUCUACGAGUUCGAGUCCCGAACGGAACG	≤ 0.5
GUUCCGUUGGCGUAAUGGUAACGCGUCACCCUCCUAAGGAGAAGACUCCGGGUUCGAGUCCCGUACGGUUCG	≤ 0.5
GUUCCGUUGGCGUAAUGGUAACGCGUCACCCUCCUAAGGAGAAGACUGCGGGUUCGAGUACCGUACGGAACG	0.535
GUUCCGUUGGCGUAAUGGUAACGCGUCACCCUCCUAAGGAGAAGACUGCGGGUUCGAGUGCCGUACGGAACG	0.572
GUUCCGUUGGCGUAAUGGUAACGCGUCAGCUUCCUAAGGAGAAGACUGCGGGUUCGAGUCCCGUACGGUACG	≤ 0.5
